Assay results collected from several papers.
Each line is one published result; the experiments were not run side by side.
Target: NT-3 growth factor receptor (NTRK3, Homo sapiens, UniProt Q16288)

O=C(N1CCS(=O)(=O)CC1)N1C[C@H](c2ccc(OC(F)(F)F)cc2)C[C@H](c2nc(C3CC3)no2)C1 — remaining binding (cell-free assay, competition with immobilised ligand; 1 µM): 100%
c1cncc(-c2cccc(Nc3nccc(NC4CCCCC4)n3)c2)c1 — remaining binding (binding, competition with immobilised ligand; 10 µM): 27%
CN(c1nccc(-c2cnn3ncccc23)n1)C1CC1 — remaining binding (binding; 1 µM): 100%
CC(=O)N1CCC(c2ccc(C(=O)NC(=N)N)cc2C(F)(F)F)CC1 — remaining binding (cell-free assay, competition with immobilised ligand; 1 µM): 100%
c1cnn2ncc(-c3ccnc(N4CCC45COC5)n3)c2c1 — remaining binding (binding; 1 µM): 73%
CSc1cccnc1N1CCN(Cc2nc3ccccc3[nH]2)CC1 — remaining binding (cell-free assay, competition with immobilised ligand; 1 µM): 83%
N[C@@H]1CCN(c2nccc(-c3cnn4ncccc34)n2)C1 — remaining binding (binding; 1 µM): 100%
CNC(=O)[C@@H]1CC[C@@H](n2c(-c3ccc4cnccc4c3)nc3ccc(C(=O)NCc4cccc(C(N)=O)c4)cc32)C1 — remaining binding (binding, competition with immobilised ligand; 1 µM): 100%
O=C(c1ccc(Nc2ncc(Cl)c(-c3ccc(Cl)s3)n2)cc1)N1CCC(N2CCCC2)CC1 — remaining binding (binding, competition with immobilised ligand; 1 µM): 24%
CN(CCCC(F)(F)F)c1nccc(-c2cnn3ncccc23)n1 — remaining binding (binding; 1 µM): 100%
O=C(NCCCN1CCOCC1)c1ccc(Nc2nccc(-c3cc4ccccc4s3)n2)cc1 — remaining binding (binding, competition with immobilised ligand; 1 µM): 75%
FC(F)(F)Oc1cccc(-c2cnc3ccc(-c4ccncc4)nn23)c1 — remaining binding (cell-free assay, competition with immobilised ligand; 5 µM): 20%
C=CC(=O)N1CCC(C(=O)NCC(=O)N2CCN(c3nc(-c4cnc(N)nc4C(F)F)nc(N4CCOCC4)n3)CC2)CC1 — remaining binding (binding, competition with immobilised ligand; 1 µM): 86%
O=C(Nc1cccnn1)N1CC(C/C=C/c2cncc(Oc3ccc(C(F)(F)F)cn3)n2)C1 — remaining binding (cell-free assay, competition with immobilised ligand; 1 µM): 85%
C[C@@H]1CCN(c2nccc(-c3cnn4ncccc34)n2)C1 — remaining binding (binding; 1 µM): 70%
COc1cnc(Nc2cccc(S(N)(=O)=O)c2)nc1N1CCN(c2ccccc2)CC1 — remaining binding (binding, competition with immobilised ligand; 1 µM): 61%
O=C(NCCCN1CCOCC1)c1ccc(Nc2ncc(Cl)c(-c3ccc(Cl)s3)n2)cc1 — remaining binding (binding, competition with immobilised ligand; 1 µM): 46%
Cc1cnn2ncc(-c3ccnc(N(C)C)n3)c2c1 — remaining binding (binding; 1 µM): 73%
CN1CCN(c2cnc3c(C4CCN(C(=O)c5ccc(OC(F)(F)F)cc5N)CC4)ncnc3c2)CC1 — remaining binding (cell-free assay, competition with immobilised ligand; 1 µM): 100%
O=C(NCC1CCOCC1)c1n[nH]cc1NC(=O)c1c(F)cccc1F — remaining binding (binding, competition with immobilised ligand; 1 µM): 98%
O=C(NCc1ncc(C(F)(F)F)cc1Cl)c1ccc2c(c1)C1(CCS(=O)(=O)CC1)[C@@H](C1CC1)N2S(=O)(=O)c1ccc(F)cc1 — remaining binding (cell-free assay, competition with immobilised ligand; 1 µM): 71%
CC1CCCN1c1nccc(-c2cnn3ncccc23)n1 (stereo not shown) — remaining binding (binding; 1 µM): 100%
